Test results reported in ChEMBL document CHEMBL4052588, “Design of a Biased Potent Small Molecule Inhibitor of the Bromodomain and PHD Finger-Containing (BRPF) Proteins Suitable for Cellular and in Vivo Studies” (J Med Chem, 2017).

Columns and labels:
[1] = molecular target: T1, Peregrin (Homo sapiens) (UniProt P55201)
T1 sequence (whole entry): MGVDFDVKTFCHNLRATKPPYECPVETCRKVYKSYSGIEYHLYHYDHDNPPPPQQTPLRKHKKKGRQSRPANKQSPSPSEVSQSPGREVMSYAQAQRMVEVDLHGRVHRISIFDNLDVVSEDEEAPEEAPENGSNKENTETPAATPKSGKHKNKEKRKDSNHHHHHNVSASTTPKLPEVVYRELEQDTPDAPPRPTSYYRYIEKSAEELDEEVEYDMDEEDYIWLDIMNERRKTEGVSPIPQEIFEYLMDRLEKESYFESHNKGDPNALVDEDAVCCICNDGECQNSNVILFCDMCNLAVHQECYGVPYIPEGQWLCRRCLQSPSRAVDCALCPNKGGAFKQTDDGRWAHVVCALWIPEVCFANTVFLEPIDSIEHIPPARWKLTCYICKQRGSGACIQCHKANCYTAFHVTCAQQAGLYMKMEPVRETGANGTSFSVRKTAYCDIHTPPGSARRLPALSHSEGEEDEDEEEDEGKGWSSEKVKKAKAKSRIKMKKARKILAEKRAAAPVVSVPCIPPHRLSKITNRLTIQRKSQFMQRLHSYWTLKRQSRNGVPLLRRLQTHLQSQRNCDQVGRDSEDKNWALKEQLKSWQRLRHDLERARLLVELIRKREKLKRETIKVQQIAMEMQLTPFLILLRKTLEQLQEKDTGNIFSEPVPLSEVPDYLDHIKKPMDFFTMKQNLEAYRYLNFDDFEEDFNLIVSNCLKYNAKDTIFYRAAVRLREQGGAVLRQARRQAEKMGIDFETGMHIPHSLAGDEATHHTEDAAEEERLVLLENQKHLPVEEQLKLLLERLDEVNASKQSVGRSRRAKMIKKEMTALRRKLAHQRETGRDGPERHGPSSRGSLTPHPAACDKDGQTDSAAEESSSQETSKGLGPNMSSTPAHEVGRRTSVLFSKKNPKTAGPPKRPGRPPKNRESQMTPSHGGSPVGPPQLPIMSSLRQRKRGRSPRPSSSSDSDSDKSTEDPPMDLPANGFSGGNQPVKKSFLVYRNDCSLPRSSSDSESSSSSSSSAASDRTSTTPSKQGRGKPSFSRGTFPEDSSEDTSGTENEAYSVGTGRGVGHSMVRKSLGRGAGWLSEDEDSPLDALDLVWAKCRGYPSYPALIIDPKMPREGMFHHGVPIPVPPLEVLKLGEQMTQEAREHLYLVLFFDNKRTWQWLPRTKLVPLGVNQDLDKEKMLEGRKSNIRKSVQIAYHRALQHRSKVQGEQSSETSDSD

[2] = molecular target: Bromodomain-containing protein 4 (Homo sapiens, UniProt O60885)
[3] = molecular target: ATPase family AAA domain-containing protein 2B (Homo sapiens, UniProt Q9ULI0); test: Inhibition of human ATAD2B expressed in Escherichia coli BL21 after 1 hr by BROMOscan assay
[4] = molecular target: T2, Peregrin (Homo sapiens, UniProt P55201); test: Inhibition of human His tagged BRPF1 incubated for 30 mins followed by addition of biotinylated peptide and further incubation for 30 mins measured by AlphaScreen assay
T2 sequence (P55201 whole entry): T1 sequence (whole entry)
In short: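 Independent AlphaScreen biochemical confirmation of BRPF bromodomain inhibition, with BRD9 and BRD4(BD1) as counter-screens. Test compound was serially diluted from a 100 mM DMSO stock.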

[5] = molecular target: T3, ATPase family AAA domain-containing protein 2 (Homo sapiens, UniProt Q6PL18); test: Inhibition of human ATAD2A expressed in Escherichia coli BL21 after 1 hr by BROMOscan assay
T3 sequence (Q6PL18 whole entry): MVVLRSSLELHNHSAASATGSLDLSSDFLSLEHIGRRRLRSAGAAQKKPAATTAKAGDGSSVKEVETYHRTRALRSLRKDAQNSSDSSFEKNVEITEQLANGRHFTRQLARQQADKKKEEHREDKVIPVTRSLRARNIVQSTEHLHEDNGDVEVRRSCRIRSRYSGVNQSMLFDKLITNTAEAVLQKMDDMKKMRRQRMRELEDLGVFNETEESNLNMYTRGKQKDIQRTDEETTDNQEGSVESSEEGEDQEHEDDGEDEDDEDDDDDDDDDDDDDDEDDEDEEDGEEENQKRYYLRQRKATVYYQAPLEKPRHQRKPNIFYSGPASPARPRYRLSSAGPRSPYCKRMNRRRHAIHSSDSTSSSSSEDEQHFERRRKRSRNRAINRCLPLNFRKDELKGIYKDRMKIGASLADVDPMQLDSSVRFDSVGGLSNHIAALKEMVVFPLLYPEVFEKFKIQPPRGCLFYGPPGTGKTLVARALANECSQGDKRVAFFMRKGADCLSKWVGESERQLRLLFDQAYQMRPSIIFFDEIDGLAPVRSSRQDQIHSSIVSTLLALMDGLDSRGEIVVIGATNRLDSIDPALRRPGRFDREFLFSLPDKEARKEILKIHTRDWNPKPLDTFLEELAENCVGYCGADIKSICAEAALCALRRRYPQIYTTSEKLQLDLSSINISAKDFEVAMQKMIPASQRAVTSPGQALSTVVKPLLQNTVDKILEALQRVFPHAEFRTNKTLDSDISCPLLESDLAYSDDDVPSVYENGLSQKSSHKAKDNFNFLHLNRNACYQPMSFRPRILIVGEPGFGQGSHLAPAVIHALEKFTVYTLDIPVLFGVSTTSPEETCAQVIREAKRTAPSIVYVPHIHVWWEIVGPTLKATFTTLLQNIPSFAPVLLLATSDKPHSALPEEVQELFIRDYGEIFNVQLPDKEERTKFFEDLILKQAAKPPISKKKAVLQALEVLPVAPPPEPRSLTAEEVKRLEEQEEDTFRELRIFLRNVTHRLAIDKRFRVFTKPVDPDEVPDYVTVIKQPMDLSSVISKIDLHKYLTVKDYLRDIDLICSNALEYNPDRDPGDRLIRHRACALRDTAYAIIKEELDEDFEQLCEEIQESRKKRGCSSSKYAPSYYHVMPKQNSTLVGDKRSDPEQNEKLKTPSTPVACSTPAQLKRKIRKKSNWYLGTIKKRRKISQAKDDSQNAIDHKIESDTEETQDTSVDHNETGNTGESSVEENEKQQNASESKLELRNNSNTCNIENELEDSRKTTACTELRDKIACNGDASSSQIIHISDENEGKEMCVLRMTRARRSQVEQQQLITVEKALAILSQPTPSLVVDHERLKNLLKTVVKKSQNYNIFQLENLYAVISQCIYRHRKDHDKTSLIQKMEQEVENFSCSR

ATPase family AAA domain-containing protein 2B, sequence (Q9ULI0 whole entry, the tested form may be a part): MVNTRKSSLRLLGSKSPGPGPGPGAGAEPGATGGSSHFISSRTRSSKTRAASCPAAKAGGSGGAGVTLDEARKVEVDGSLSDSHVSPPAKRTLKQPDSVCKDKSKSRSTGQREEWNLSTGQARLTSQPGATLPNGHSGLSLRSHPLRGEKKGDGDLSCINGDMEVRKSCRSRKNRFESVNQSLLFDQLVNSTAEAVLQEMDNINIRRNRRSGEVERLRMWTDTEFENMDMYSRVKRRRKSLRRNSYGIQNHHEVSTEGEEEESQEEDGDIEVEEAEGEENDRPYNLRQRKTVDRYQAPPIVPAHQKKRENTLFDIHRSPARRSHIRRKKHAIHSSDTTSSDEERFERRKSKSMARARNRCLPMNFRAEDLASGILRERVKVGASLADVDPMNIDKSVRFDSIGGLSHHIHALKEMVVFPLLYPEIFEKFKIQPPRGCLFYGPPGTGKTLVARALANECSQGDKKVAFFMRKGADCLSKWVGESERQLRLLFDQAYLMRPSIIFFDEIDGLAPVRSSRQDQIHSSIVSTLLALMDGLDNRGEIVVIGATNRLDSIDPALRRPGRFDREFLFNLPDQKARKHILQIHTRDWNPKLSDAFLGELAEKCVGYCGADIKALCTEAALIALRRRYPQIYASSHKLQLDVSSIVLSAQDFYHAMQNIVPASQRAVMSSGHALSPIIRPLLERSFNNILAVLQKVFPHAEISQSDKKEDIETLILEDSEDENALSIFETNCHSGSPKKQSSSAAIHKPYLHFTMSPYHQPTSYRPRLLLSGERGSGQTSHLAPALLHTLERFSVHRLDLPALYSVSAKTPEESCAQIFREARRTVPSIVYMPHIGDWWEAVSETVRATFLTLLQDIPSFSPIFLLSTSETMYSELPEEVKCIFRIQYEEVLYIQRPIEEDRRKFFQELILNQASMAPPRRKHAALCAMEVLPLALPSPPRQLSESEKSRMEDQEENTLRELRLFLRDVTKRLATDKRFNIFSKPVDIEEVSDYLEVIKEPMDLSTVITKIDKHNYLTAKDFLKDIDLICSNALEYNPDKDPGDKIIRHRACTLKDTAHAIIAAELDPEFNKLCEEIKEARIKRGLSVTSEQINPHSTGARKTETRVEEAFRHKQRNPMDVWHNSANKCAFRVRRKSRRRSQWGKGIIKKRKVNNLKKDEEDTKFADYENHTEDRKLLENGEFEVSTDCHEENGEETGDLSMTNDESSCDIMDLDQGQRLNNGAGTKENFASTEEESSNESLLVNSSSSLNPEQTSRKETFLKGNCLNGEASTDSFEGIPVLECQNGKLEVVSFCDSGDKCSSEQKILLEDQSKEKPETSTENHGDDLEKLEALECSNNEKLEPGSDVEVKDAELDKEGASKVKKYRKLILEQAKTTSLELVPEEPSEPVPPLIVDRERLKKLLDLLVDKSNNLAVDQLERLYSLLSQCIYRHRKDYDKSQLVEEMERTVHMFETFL

SMILES: Cn1c(=O)ccc2cc(NS(=O)(=O)c3ccc(C#N)c(Cl)c3)ccc21
- ΔTm [1]: 4.3 °C

SMILES: Cc1cc(C#N)ccc1S(=O)(=O)Nc1ccc2c(ccc(=O)n2C)c1
- ΔTm [2]: 0.4 °C
- ΔTm [1]: 6.5 °C

SMILES: CCc1cc2cc(NS(=O)(=O)c3ccc(C#N)cc3)ccc2n(CC)c1=O
- IC50 [3]: > 100 µM
- IC50 [4]: > 20000 nM
- IC50 [5]: > 100 µM

SMILES: Cc1cc2cc(NS(=O)(=O)c3ccc(C#N)cc3)ccc2n(C)c1=O
- IC50 [3]: > 100 µM
- ΔTm [2]: 0.95 °C
- IC50 [4]: 140 nM
- IC50 [5]: > 100 µM
